{"source": "ChEMBL document CHEMBL1145889", "about": "“Potent and selective inhibitors of platelet-derived growth factor receptor phosphorylation. 3. Replacement of quinazoline moiety and improvement of metabolic polymorphism of 4-[4-(N-substituted (thio)carbamoyl)-1-piperazinyl]-6,7-dimethoxyquinazoline derivatives” (J Med Chem, 2003)", "type_in_all_cases": "ADME, organism-based", "key": {"[1]": {"assay": "Mean residence time of intravenously administered compound (1 mg/kg) in rat no.2 belonging to phenotype EM (extensive metabolizer)", "settings": "in vivo, iv", "procedure,_shortened": "(§1)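 Male Sprague–Dawley rats (nos. 1–4) were dosed intravenously at 1 mg/kg. Plasma drug concentration was measured by HPLC. Parameters were derived by model-independent analysis. Rats were classed as extensive or poor metabolizers from their plasma profiles.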"}, "[2]": {"assay": "Pharmacokinetic parameter (AUC) was determined after administering 30 mg/kg of compound orally in rat no.5 belonging to phenotype PM (poor metabolizer)", "design": "dose 30 mg/kg, route oral", "settings": "in vivo, po", "procedure,_shortened": "(§2)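 Male Sprague–Dawley rats (nos. 5–7) were given 30 mg/kg orally. Plasma concentration was determined by HPLC. Tmax, T1/2, MRT, Cmax and AUC came from model-independent analysis. Extensive and poor metabolizers were assigned from the concentration–time profiles.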"}, "[3]": {"assay": "Pharmacokinetic parameter (AUC) was determined after administering 30 mg/kg of compound orally in rat no.6 belonging to phenotype EM (extensive metabolizer)", "design": "dose 30 mg/kg, route oral", "settings": "in vivo, po", "procedure,_shortened": "as §2"}, "[4]": {"assay": "Plasma clearance was determined after administering 1 mg/kg of compound intravenously in rat no.3 belonging to phenotype EM (extensive metabolizer)", "design": "dose 1 mg/kg, route intravenous", "settings": "iv", "procedure,_shortened": "as §1"}, "[5]": {"assay": "Maximum time of retention of orally administered compound (30 mg/kg) in rat no.5 belonging to phenotype PM (poor metabolizer)", "settings": "in vivo, po", "procedure,_shortened": "as §2"}, "[6]": {"assay": "Pharmacokinetic parameter (AUC) was determined after administering 1 mg/kg of compound intravenously in rat no.4 belonging to phenotype PM (poor metabolizer)", "design": "dose 1 mg/kg, route intravenous", "settings": "in vivo, iv", "procedure,_shortened": "as §1"}, "[7]": {"assay": "Pharmacokinetic parameter (AUC) was determined after administering 1 mg/kg of compound intravenously in rat no.1 belonging to phenotype EM (extensive metabolizer)", "design": "dose 1 mg/kg, route intravenous", "settings": "in vivo, iv", "procedure,_shortened": "as §1"}, "[8]": {"assay": "Half-life period of intravenously administered compound (1 mg/kg) in rat no.1 belonging to phenotype EM (extensive metabolizer)", "settings": "in vivo, iv, read-out: T1/2 beta (converted)", "procedure,_shortened": "as §1"}, "[9]": {"assay": "Plasma clearance was determined after administering 1 mg/kg of compound intravenously in rat no.4 belonging to phenotype PM (poor metabolizer)", "design": "dose 1 mg/kg, route intravenous", "settings": "iv", "procedure,_shortened": "as §1"}, "[10]": {"assay": "Half-life period of orally administered compound (30 mg/kg) in rat no.7 belonging to phenotype PM (poor metabolizer)", "settings": "in vivo, po", "procedure,_shortened": "as §2"}, "[11]": {"assay": "Volume of distribution at steady state was determined after administering 1 mg/kg of compound intravenously in rat no.3 belonging to phenotype EM (extensive metabolizer)", "design": "dose 1 mg/kg, route intravenous", "settings": "in vivo, iv, read-out: Vdss", "procedure,_shortened": "as §1"}, "[12]": {"assay": "Mean residence time of intravenously administered compound (1 mg/kg) in rat no.3 belonging to phenotype EM (extensive metabolizer)", "settings": "in vivo, iv", "procedure,_shortened": "as §1"}, "[13]": {"assay": "Mean residence time after oral administration of 30 mg/kg of compound in rat no.5 belonging to phenotype PM (poor metabolizer)", "design": "dose 30 mg/kg, route oral", "settings": "in vivo", "procedure,_shortened": "as §2"}, "[14]": {"assay": "Half-life period of intravenously administered compound (1 mg/kg) in rat no.2 belonging to phenotype EM (extensive metabolizer)", "settings": "in vivo, iv, read-out: T1/2 beta (converted)", "procedure,_shortened": "as §1"}, "[15]": {"assay": "Maximum plasma concentration was determined after administering 30 mg/kg of compound orally in rat no.5 belonging to phenotype PM (poor metabolizer)", "design": "dose 30 mg/kg, route oral", "settings": "po", "procedure,_shortened": "as §2"}, "[16]": {"assay": "Volume of distribution at steady state was determined after administering 1 mg/kg of compound intravenously in rat no.4 belonging to phenotype PM (poor metabolizer)", "design": "dose 1 mg/kg, route intravenous", "settings": "in vivo, iv, read-out: Vdss", "procedure,_shortened": "as §1"}, "[17]": {"assay": "Mean residence time of intravenously administered compound (1 mg/kg) in rat no.1 belonging to phenotype EM (extensive metabolizer)", "settings": "in vivo, iv", "procedure,_shortened": "as §1"}, "[18]": {"assay": "Maximum plasma concentration was determined after administering 30 mg/kg of compound orally n rat no.7 belonging to phenotype PM (poor metabolizer)", "design": "dose 30 mg/kg, route oral", "settings": "po", "procedure,_shortened": "as §2"}, "[19]": {"assay": "Pharmacokinetic parameter (AUC) was determined after administering 1 mg/kg of compound intravenously in rat no.3 belonging to phenotype EM (extensive metabolizer)", "design": "dose 1 mg/kg, route intravenous", "settings": "in vivo, iv", "procedure,_shortened": "as §1"}, "[20]": {"assay": "Volume of distribution at steady state was determined after administering 1 mg/kg of compound intravenously in rat no.2 belonging to phenotype EM (extensive metabolizer)", "design": "dose 1 mg/kg, route intravenous", "settings": "in vivo, iv, read-out: Vdss", "procedure,_shortened": "as §1"}, "[21]": {"assay": "Maximum time of retention of orally administered compound (30 mg/kg) in rat no.7 belonging to phenotype PM (poor metabolizer)", "settings": "in vivo, po", "procedure,_shortened": "as §2"}, "[22]": {"assay": "Plasma clearance was determined after administering 1 mg/kg of compound intravenously in rat no.2 belonging to phenotype EM (extensive metabolizer)", "design": "dose 1 mg/kg, route intravenous", "settings": "iv", "procedure,_shortened": "as §1"}, "[23]": {"assay": "Half-life period of orally administered compound (30 mg/kg) in rat no.6 belonging to phenotype EM (extensive metabolizer)", "settings": "in vivo, po", "procedure,_shortened": "as §2"}, "[24]": {"assay": "Mean residence time after oral administration of 30 mg/kg of compound in rat no.6 belonging to phenotype EM (extensive metabolizer)", "design": "dose 30 mg/kg, route oral", "settings": "in vivo", "procedure,_shortened": "as §2"}, "[25]": {"assay": "Half-life period of intravenously administered compound (1 mg/kg) in rat no.3 belonging to phenotype EM (extensive metabolizer)", "settings": "in vivo, iv, read-out: T1/2 beta (converted)", "procedure,_shortened": "as §1"}, "[26]": {"assay": "Plasma clearance was determined after administering 1 mg/kg of compound intravenously in rat no.1 belonging to phenotype EM (extensive metabolizer)", "design": "dose 1 mg/kg, route intravenous", "settings": "iv", "procedure,_shortened": "as §1"}, "[27]": {"assay": "Maximum time of retention of orally administered compound (30 mg/kg) in rat no.6 belonging to phenotype EM (extensive metabolizer)", "settings": "in vivo, po", "procedure,_shortened": "as §2"}, "[28]": {"assay": "Volume of distribution at steady state was determined after administering 1 mg/kg of compound intravenously in rat no.1 belonging to phenotype EM (extensive metabolizer)", "design": "dose 1 mg/kg, route intravenous", "settings": "in vivo, iv, read-out: Vdss", "procedure,_shortened": "as §1"}, "[29]": {"assay": "Pharmacokinetic parameter (AUC) was determined after administering 30 mg/kg of compound orally in rat no.7 belonging to phenotype PM (poor metabolizer)", "design": "dose 30 mg/kg, route oral", "settings": "in vivo, po", "procedure,_shortened": "as §2"}, "[30]": {"assay": "Maximum plasma concentration was determined after administering 30 mg/kg of compound orally in rat no.6 belonging to phenotype EM (extensive metabolizer)", "design": "dose 30 mg/kg, route oral", "settings": "po", "procedure,_shortened": "as §2"}, "[31]": {"assay": "Half-life period of intravenously administered compound (1 mg/kg) in rat no.4 belonging to phenotype PM (poor metabolizer)", "settings": "in vivo, iv, read-out: T1/2 beta (converted)", "procedure,_shortened": "as §1"}, "[32]": {"assay": "Mean residence time after oral administration of 30 mg/kg of compound in rat no.7 belonging to phenotype PM (poor metabolizer)", "design": "dose 30 mg/kg, route oral", "settings": "in vivo", "procedure,_shortened": "as §2"}, "[33]": {"assay": "Mean residence time of intravenously administered compound (1 mg/kg) in rat no.4 belonging to phenotype PM (poor metabolizer)", "settings": "in vivo, iv", "procedure,_shortened": "as §1"}, "[34]": {"assay": "Half-life period of orally administered compound (30 mg/kg) in rat no.5 belonging to phenotype PM (poor metabolizer)", "settings": "in vivo, po", "procedure,_shortened": "as §2"}}}
{"smiles": "COc1cc2ncnc(N3CCN(C(=O)Nc4ccc(C#N)cc4)CC3)c2cc1OC", "values": [{"measurement": "MRT", "setting": "[1]", "value": 0.39, "unit": "h"}, {"measurement": "AUC", "setting": "[2]", "value": 815000, "unit": "ng·h/mL"}, {"measurement": "AUC", "setting": "[3]", "value": 26300, "unit": "ng·h/mL"}, {"measurement": "clearance", "setting": "[4]", "value": 6.88, "unit": "mL/min/kg"}, {"measurement": "Tmax", "setting": "[5]", "value": 8, "unit": "h"}, {"measurement": "AUC", "setting": "[6]", "value": 23600, "unit": "ng·h/mL"}, {"measurement": "AUC", "setting": "[7]", "value": 2870, "unit": "ng·h/mL"}, {"measurement": "half-life", "setting": "[8]", "value": 0.97, "unit": "h"}, {"measurement": "clearance", "setting": "[9]", "value": 0.707, "unit": "mL/min/kg"}, {"measurement": "half-life", "setting": "[10]", "value": 3.4, "unit": "h"}, {"measurement": "Vd", "setting": "[11]", "value": 0.15, "unit": "L/kg"}, {"measurement": "MRT", "setting": "[12]", "value": 0.35, "unit": "h"}, {"measurement": "MRT", "setting": "[13]", "value": 8.56, "unit": "h"}, {"measurement": "half-life", "setting": "[14]", "value": 0.45, "unit": "h"}, {"measurement": "Cmax", "setting": "[15]", "value": 50700, "unit": "ng/mL"}, {"measurement": "Vd", "setting": "[16]", "value": 0.18, "unit": "L/kg"}, {"measurement": "MRT", "setting": "[17]", "value": 0.65, "unit": "h"}, {"measurement": "Cmax", "setting": "[18]", "value": 35200, "unit": "ng/mL"}, {"measurement": "AUC", "setting": "[19]", "value": 2420, "unit": "ng·h/mL"}, {"measurement": "Vd", "setting": "[20]", "value": 0.16, "unit": "L/kg"}, {"measurement": "Tmax", "setting": "[21]", "value": 2, "unit": "h"}, {"measurement": "clearance", "setting": "[22]", "value": 6.73, "unit": "mL/min/kg"}, {"measurement": "half-life", "setting": "[23]", "value": 2.54, "unit": "h"}, {"measurement": "MRT", "setting": "[24]", "value": 3.92, "unit": "h"}, {"measurement": "half-life", "setting": "[25]", "value": 0.39, "unit": "h"}, {"measurement": "clearance", "setting": "[26]", "value": 5.82, "unit": "mL/min/kg"}, {"measurement": "Tmax", "setting": "[27]", "value": 2, "unit": "h"}, {"measurement": "Vd", "setting": "[28]", "value": 0.22, "unit": "L/kg"}, {"measurement": "AUC", "setting": "[29]", "value": 455000, "unit": "ng·h/mL"}, {"measurement": "Cmax", "setting": "[30]", "value": 5220, "unit": "ng/mL"}, {"measurement": "half-life", "setting": "[31]", "value": 3.1, "unit": "h"}, {"measurement": "MRT", "setting": "[32]", "value": 6.36, "unit": "h"}, {"measurement": "MRT", "setting": "[33]", "value": 4.2, "unit": "h"}, {"measurement": "half-life", "setting": "[34]", "value": 5.25, "unit": "h"}]}
